Laboratory results published in ChEMBL document CHEMBL3120059, “Flavonoids, flavonoid metabolites, and phenolic acids inhibit oxidative stress in the neuronal cell line HT-22 monitored by ECIS and MTT assay: a comparative study” (J Nat Prod, 2014).
Calls of active or inactive are those of the source. The calls are words filed in the database; no cut-off is given here.

Key:
[1] = tested on: HT-22; experiment: Cytotoxicity against mouse HT22 cells assessed as cell viability at 40 uM after 24 hrs by MTT assay; format: cell-based; details: ht-22, 24 h
How it was run: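 Confluent-layer MTT. Gelatin-precoated 96-well plates were seeded at 5 × 10^4 HT-22 cells/well and grown 24 h to confluence, then exposed 24 h to 40 μM compound (DMSO <0.1%). MTT stock (4 mg/mL) was diluted 1:10 and incubated 1 h. Lysis was with 10% SDS pH 4.1, A560 read next day. Results are % of untreated control, ≥3 independent experiments.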

[2] = tested on: HT-22; experiment: Neuroprotective activity in mouse HT22 cells assessed as reduction of t-BOOH-induced oxidative stress at 40 uM preincubated for 3 hrs followed by t-BOOH induction measured after 20 hrs by MTT assay; format: functional, cell-based
How it was run: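 Run in the ECIS wells right after impedance recording ended, 20 h after t-BOOH (3 h, 40 μM compound preincubation; 300 μM t-BOOH). MTT stock (4 mg/mL in PBS) was diluted 1:10 in medium and incubated 1 h. Lysis was with 10% SDS pH 4.1, A560 read next day. Viability is given as % of untreated control, mean ± SD of three independent experiments.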

[3] = tested on: HT-22; experiment: Neuroprotective activity in mouse HT22 cells assessed as reduction of t-BOOH-induced oxidative stress at 40 uM preincubated for 3 hrs followed by t-BOOH induction measured for 20 hrs by time-resolved ECIS analysis; format: functional, cell-based
How it was run: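 HT-22 cells on 8-well gold-electrode arrays precoated with glutaraldehyde-crosslinked gelatin, seeded at 6 × 10^5 cells/well and grown 2−3 days to confluence (37 °C, 5% CO2). After 1 h baseline, compound (40 μM final, DMSO <0.1%) was added for 3 h, then 300 μM t-BOOH. Impedance was recorded 20 h, |Z| normalized to the last pre-t-BOOH value; three independent experiments.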

[4] = tested on: HT-22; experiment: Neuroprotective activity in mouse HT22 cells assessed as t-BOOH-induced toxicity at 40 uM preincubated for 3 hrs followed by t-BOOH induction measured after 9 hrs by MTT assay; format: functional, cell-based
How it was run: (§1)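 Confluent HT-22 cells under the ECIS conditions: 3 h preincubation with 40 μM compound, then 300 μM t-BOOH. MTT reaction was started 4.5 h or 9 h after t-BOOH addition. Viability is expressed relative to untreated control.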

[5] = tested on: HT-22; experiment: Neuroprotective activity in mouse HT22 cells assessed as t-BOOH-induced toxicity at 40 uM preincubated for 3 hrs followed by t-BOOH induction measured after 4.5 hrs by MTT assay; format: functional; how it was run: as §1
[6] = tested on: HT-22; experiment: Neuroprotective activity in mouse HT22 cells assessed as reduction of t-BOOH-induced oxidative stress preincubated for 3 hrs followed by t-BOOH induction measured for 20 hrs by time-resolved ECIS analysis; format: functional, cell-based
How it was run: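 HT-22 cells grown to confluence (2–3 days) on gelatin/glutaraldehyde-precoated gold electrode arrays, 37 °C, 5% CO2; 1 h baseline equilibration, then compounds (DMSO <0.1%, 40 μM final; positive control 10–50 μM) preincubated 3 h before 300 μM t-BOOH. Impedance magnitude |Z| recorded 20 h further, normalized to last value before t-BOOH; three independent experiments, mean ± SD.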

[7] = tested on: HT-22; experiment: Neuroprotective activity in mouse HT22 cells assessed as reduction of glutamate-induced oxidative stress after 24 hrs by MTT assay; format: functional, cell-based
How it was run: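 Unconfluent HT-22 cells seeded at 5 × 10^3/well, cultured 24 h, then incubated 24 h with compound plus 5 mM glutamate. MTT stock (4 mg/mL) was diluted 1:10 and incubated 3 h. Lysis was with 10% SDS pH 4.1, A560 read next day. Viability is % of untreated control; three independent experiments, each in quadruplicate.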

[8] = tested on: HT-22; experiment: Neuroprotective activity in mouse HT22 cells assessed as reduction of glutamate-induced oxidative stress by ECIS analysis; format: functional, cell-based
[9] = tested on: HT-22; experiment: Cytotoxicity against mouse HT22 cells assessed as cell viability after 24 hrs by MTT assay; format: cell-based; details: ht-22, 24 h

Structure (SMILES): O=C(O)Cc1ccc(O)c(O)c1 [3,4-DIHYDROXYPHENYLACETIC ACID]
- Activity [1]: Non-toxic

Structure (SMILES): O=C(O)/C=C/c1ccc(O)c(O)c1 [CAFFEIC ACID]
- Activity [1]: Non-toxic
- Activity [2]: inactive
- Activity [3]: inactive

Structure (SMILES): COC(=O)/C=C/c1ccc(O)c(O)c1 [METHYLCAFFEATE]
- Activity [4]: Active
- Activity [1]: Non-toxic
- Activity [2]: Active
- Activity [3]: Active

Structure (SMILES): Cc1ccc(O)c(O)c1
- Activity [4]: Active
- Activity [1]: Non-toxic
- Activity [2]: Active
- Activity [5]: 70%
- Activity [3]: Active

Structure (SMILES): Oc1ccccc1O [CATECHOL]
- Activity [4]: Active
- Activity [1]: Toxic
- Activity [2]: Active
- Activity [3]: Active

Structure (SMILES): COC(=O)/C=C/c1ccc(O)c(OC)c1
- Activity [1]: Non-toxic
- Activity [2]: inactive
- Activity [3]: inactive

Structure (SMILES): O=c1cc(-c2ccc(O)c(O)c2)oc2cc(O)cc(O)c12
- Activity [4]: Active
- Activity [2]: Active

Structure (SMILES): COc1cc(/C=C/C(=O)O)ccc1O [FERULATE]
- Activity [1]: Non-toxic
- Activity [2]: inactive
- Activity [3]: inactive

Structure (SMILES): COc1cc(-c2oc3cc(O)cc(O)c3c(=O)c2O)ccc1O
- Activity [2]: inactive
- Activity [3]: inactive

Structure (SMILES): O=c1c(O)c(-c2ccc(O)c(O)c2)oc2cc(O)cc(O)c12 [QUERCETIN]
- Activity [4]: Active
- Activity [6]: Dose-dependent effect
- Activity [2]: Active
- Activity [5]: 70%

Structure (SMILES): O=C(O)[C@H]1O[C@@H](Oc2c(-c3ccc(O)c(O)c3)oc3cc(O)cc(O)c3c2=O)[C@H](O)[C@@H](O)[C@@H]1O
- Activity [7]: inactive
- Activity [8]: inactive

Structure (SMILES): O=C(O)Cc1cccc(O)c1 [3-Hydroxyphenylacetate]
- Activity [1]: Non-toxic

Structure (SMILES): O=C1C[C@@H](c2ccc(O)cc2)Oc2cc(O)cc(O)c21
- Activity [2]: inactive
- Activity [3]: inactive

Structure (SMILES): COC(=O)[C@H]1O[C@@H](Oc2c(-c3ccc(O)c(O)c3)oc3cc(O)cc(O)c3c2=O)[C@H](O)[C@@H](O)[C@@H]1O
- Activity [7]: inactive
- Activity [8]: inactive

Structure (SMILES): Oc1cc(O)c2c(c1)O[C@H](c1ccc(O)c(O)c1)[C@H](O)[C@H]2c1c(O)cc(O)c2c1O[C@H](c1ccc(O)c(O)c1)[C@@H](O)C2
- Activity [2]: inactive
- Activity [3]: inactive

Structure (SMILES): COC(=O)Cc1ccc(O)c(O)c1
- Activity [4]: Active
- Activity [1]: Non-toxic
- Activity [2]: Active
- Activity [5]: 70%
- Activity [3]: Active

Structure (SMILES): O=c1cc(-c2ccc(O)cc2)oc2cc(O)cc(O)c12
- Activity [2]: inactive
- Activity [3]: inactive

Structure (SMILES): O=c1c(O)c(-c2ccc(O)cc2)oc2cc(O)cc(O)c12 [KAEMPFEROL]
- Activity [2]: inactive
- Activity [7]: Dose-dependent effect
- Activity [9]: Dose-dependent effect
- Activity [3]: inactive

Structure (SMILES): O=C1C[C@@H](c2ccc(O)c(O)c2)Oc2cc(O)cc(O)c21 [ERIODICTYOL]
- Activity [4]: Active
- Activity [2]: Active
- Activity [7]: Dose-dependent effect
- Activity [9]: Dose-dependent effect
- Activity [8]: Active

Structure (SMILES): Oc1cc(O)c2c(c1)OC(c1ccc(O)c(O)c1)C(O)C2 (stereo not drawn)
- Activity [2]: inactive
- Activity [3]: inactive
